Most compounds without a hit are left out; they make up all but 2% or so of the library.
CHRM1 agonist – activates human CHRM1 receptor. P11229. CHO-K1 hM1, Fluo-8 calcium fluorescence, agonist mode; 0% DMSO, 100% acetylcholine EC100. activation, % at 3 µM. 0.33% of 360,000 active. AID 588814;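 active = activation above the run's mean compound activation plus 3 SD, cut at about 16% in these data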;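 note: peak over basal fluorescence ratio within a 140 s kinetic read after compound addition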
Target sequence (P11229 whole entry, looked up): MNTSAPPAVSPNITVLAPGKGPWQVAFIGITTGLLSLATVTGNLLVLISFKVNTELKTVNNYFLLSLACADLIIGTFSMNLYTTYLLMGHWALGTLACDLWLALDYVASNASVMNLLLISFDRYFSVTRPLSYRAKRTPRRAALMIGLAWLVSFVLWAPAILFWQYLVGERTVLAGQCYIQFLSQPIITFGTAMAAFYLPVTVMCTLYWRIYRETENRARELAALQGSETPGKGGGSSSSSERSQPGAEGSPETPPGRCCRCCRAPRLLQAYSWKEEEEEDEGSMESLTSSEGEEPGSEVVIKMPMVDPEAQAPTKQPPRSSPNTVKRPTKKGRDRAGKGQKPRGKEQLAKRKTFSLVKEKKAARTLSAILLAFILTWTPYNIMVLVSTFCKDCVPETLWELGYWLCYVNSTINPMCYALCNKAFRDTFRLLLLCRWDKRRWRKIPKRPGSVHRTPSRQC
M1 antag – blocks human M1 muscarinic receptor. CHO-K1 hM1, Fluo-8 calcium fluorescence, ACh EC80 antagonist. inhibition, % at 3 µM. 1.3% of 360,000 active. AID 588852;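 active = percent inhibition above its own plate's cutoff, namely the mean of that plate's compound wells plus 3 SD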;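 note: peak over basal fluorescence ratio during 140 s after agonist addition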
M5 ag – agonists of human muscarinic M5 receptor (CHRM5). CHO-K1 hM5 cells, Fluo-8 calcium fluorescence; 0% DMSO wells, 100% maximal acetylcholine response. AID 624037. 0.19% of 360,000 active. activation, % at 3 µM;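 active = activation above the run's mean over test compounds plus 3 SD, cut at about 23% in these data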;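 note: signal is peak over basal fluorescence ratio across the kinetic read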
CHRM1 PAM – positive allosteric modulators of human M1 muscarinic receptor; P11229; activation, % at 3 µM; 0.088% of 360,000 active; CHO-K1 hM1, Fluo-8 calcium fluorescence, ACh EC20; 0% = ACh EC20, 100% = maximal ACh; in the data active = activation above about 19%, passing the limit was not always enough
M5 antag – blocks acetylcholine activation of human M5 receptor. 0.59% of 360,000 active. AID 624040. CHO-hM5 cells, Fluo-8 calcium fluorescence, ACh EC80. inhibition, % at 3 µM. P08912;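 active = inhibition above a per-plate cutoff, the mean of that plate's test compounds plus 3 SD, cut at about 27% in these data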
CHRM5 PAM – CHRM5 positive allosteric modulation; P08912; CHO-K1 hM5, Fluo-8 calcium, ACh EC20 PAM; 0% = ACh EC20, 100% = ACh EC100; activation, % at 3 µM; 0.3% of 360,000 active; AID 624038;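 active = activation above the run cutoff, the mean activation of all test compounds plus 3 SD, cut at about 18% in these data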
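System: CHO-K1 cell line with stable human muscarinic M5 receptor expression | Also added: EC20 acetylcholine as agonist stimulus | Compound: One concentration, 3 µM final (nominal) | Timing: Fluo-8 loading 80 min at 37 °C plus 30 min room temperature | Measured by: Fluo-8 calcium dye fluorescence, kinetic read | Read-out basis: % activation, ACh-normalized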
A number is an active result; - = inactive; . = no result given.

SMILES	CHRM1 agonist	M1 antag	M5 ag	CHRM1 PAM	M5 antag	CHRM5 PAM
C[C@H]1CN([C@@H](C)CO)C(=O)CCCn2nncc2CO[C@H]1CN(C)S(=O)(=O)c1ccc(C#N)cc1	-	-	-	-	-	-
C=CCn1c(SCC(=O)Nc2cccnc2Cl)nnc1-c1ccccc1F	-	-	-	-	-	-
Cn1c(CCN2CCN(c3ccccc3)CC2)nc2cc(NC(=O)c3ccco3)ccc21	-	45.7	-	-	-	-
Cc1nn(CCC(N)=S)c2nc(-c3cccs3)cc(C(F)(F)F)c12	-	-	-	-	-	-
COc1ccc2c(c1)sc(N)[n+]2Cc1cc(C)cc2cccnc12	-	65	-	-	-	-
CCOc1ccc(S(=O)(=O)Nc2nc3ccccc3nc2-n2ccc(=NC(=O)c3ccccc3C)cc2)cc1	21	-	30	-	40	-
CC1(C(=O)NS(=O)(=O)C2CC2)CCCN(C(=O)c2cccc(OC(F)(F)F)c2)C1 (stereo not given)	-	-	-	-	-	-
CCN(CC)CC(=O)N1c2ccccc2Sc2ccccc21	-	101	-	-	92	-
CCN1CCN(C(=O)c2ccccc2N(Cc2ccccc2)S(C)(=O)=O)CC1	-	-	-	-	-	-
O=C1CCCCC1C1(O)C(=O)Nc2ccccc21 (stereo not given)	-	-	-	-	-	-
CC(C)Oc1ccc(C(=O)Nc2ccc(N3CCCC3)cc2)cc1	-	29	-	-	-	-
CCOC(=O)[C@@H]1[C@H]2COc3cc(OC)ccc3[C@H]2N2C(=O)N(c3ccc(C(F)(F)F)cc3)C(=O)[C@]12C	-	41	-	-	-	-
CCOC(=O)C1CCCN(C(=O)CCc2nnc(-c3ccc(C(C)=O)s3)o2)C1 (stereo not given)	29	-	-	-	-	-
O=C(c1cc(COc2cccc(C(F)(F)F)c2)on1)N1CCC(c2ccncc2)CC1	-	38	-	-	-	-
O=C(CN1CCC(Cc2ccccc2)CC1)NC(=O)NCc1ccco1	-	-	-	20	-	-
COc1ccc(NC(=O)CN(C)C(=O)CCC2CCCC2)cc1	-	-	-	-	30	-
O=c1oc2c(O)cccc2cc1-c1nc2ccccc2[nH]1	17.9	-	-	-	-	-
OCC1(Cc2ccccc2)CCN(Cc2cnn(-c3ccccc3F)c2)CC1	-	-	-	-	-	-
Cc1n(Cc2ccccc2)c2ccccc2[n+]1Cc1ccccc1	-	-	-	-	27.5	-
O=C(CN1CCC(NC(=O)Nc2ccccc2-c2ccccc2)CC1)NCc1ccco1	-	-	-	-	61	-
O=C(Nc1ccc(N2CCOCC2)cc1)C1(c2ccc(Cl)cc2)CCC1	16.5	-	-	-	-	-
CC(=O)Nc1ccc(OCC(=O)NCc2ccccc2)cc1	-	-	-	-	-	-
COc1ccc(C(=O)Nc2ccc(CN3CCCCC3)cc2)cc1	-	-	-	-	-	-
CCOC(=O)Nc1ccc2c(c1)N(C(=O)CN(C)C)c1ccccc1S2	-	-	-	-	-	-
CCOC1=C2[C@H](c3ccc(Cl)cc3)N(S(=O)(=O)c3ccc(C)cc3)C[C@H]2n2c(=O)n(-c3ccccc3)c(=O)n2C1	-	-	-	-	-	-
SMILES	CHRM1 agonist	M1 antag	M5 ag	CHRM1 PAM	M5 antag	CHRM5 PAM
COc1ccc(-c2cc(=O)c3ccc(O)cc3o2)cc1OC	-	-	-	-	-	-
Cc1ccc(S(=O)(=O)N2[C@@H](CO)CO[C@H]2CC(=O)c2ccccc2)cc1	.	.	-	.	-	-
CCCCCCCCCCOC(=O)Cn1c(COc2ccccc2C)[n+](C)c2ccccc21	-	86	-	-	53	-
CCCCN1C(=O)C(=O)N(CC(=O)Nc2ccccc2C(C)=O)C1=O	-	-	-	-	-	-
Cc1cc(C)nc(NN2C(=O)/C(=C/c3ccccc3)SC2=S)n1	-	-	-	-	-	-
COc1ccccc1C(=O)NCC(c1ccco1)N1CCc2ccccc21 (stereo not given)	-	-	-	-	-	-
C/C(N)=C(/C#N)C(=O)COC(=O)c1ccccc1Oc1ccccc1	-	-	-	-	-	-
CSCC[C@H](NC(=O)c1ccc2ccccc2c1)C(=O)N1CCC2(CC1)NCCc1[nH]cnc12	-	-	-	-	27	-
CN(C)S(=O)(=O)c1cccc(C(=O)Nc2ccc(S(=O)(=O)N3CCCC3)cc2)c1	-	-	-	-	-	-
COc1ccc(S(=O)(=O)n2c(N)nc3ccccc32)cc1	-	99.8	-	-	69.2	-
CN1CCCN(S(=O)(=O)c2ccccc2)CC1	-	33	-	-	-	-
CC(C(=O)NC1CCCC1)n1c(-c2ccccn2)nc2ccccc21 (stereo not given)	.	.	-	.	-	-
CC12CCC3(CC1CCC1OC12)OCCO3 (stereo not given)	-	-	-	-	-	-
CC(C)CN1C(=O)C(=O)N(CC(=O)NCCCc2ccccc2)C1=O	-	-	-	-	-	-
CCCCN1C(=O)C(CC(=O)NC2CCCCC2)CC(C(=O)N2CCCCCC2)=C1C (stereo not given)	.	.	-	.	-	-
COc1cc2c(C#N)c(N3CCCCC3)nc(N)c2c(N)n1	-	-	-	-	-	-
c1ccc(NCCC2OCC3(CO2)COC(CCNc2ccccc2)OC3)cc1 (stereo not given)	-	-	-	-	29	-
OC(c1ccc(F)cc1)c1nc(-c2ccoc2)cs1 (stereo not given)	-	-	-	-	-	-
CCN(CC(=O)Nc1ccccc1OC)C(=O)c1ccc(N(C)S(=O)(=O)c2ccc(C)cc2)cc1	-	-	-	-	98	-
C[N+]1(C)CCC(=C2c3ccccc3CC(=O)c3sccc32)CC1	-	94.6	-	-	77.3	-
O=C(c1ccc(Br)c(S(=O)(=O)N2CCOCC2)c1)N1CCN(C/C=C/c2ccccc2)CC1	-	70	-	-	-	-
O=C(N/N=C/c1ccccc1Br)c1ccc(CSc2cccc3cccnc23)cc1	-	-	-	-	-	-
CCc1nn(CC(=O)NCCCN(CC)Cc2ccccc2)c(=O)c2cc3sccc3n12	-	43.6	-	-	-	-
CC(C)(C)NC(=O)C(c1cccs1)N(Cc1ccc(F)cc1)C(=O)c1csnn1 (stereo not given)	-	-	-	-	37.2	-
